Screens: PubChem BioAssay, several laboratories
NadD block = inhibitors of S. aureus NadD, primary screen, biochemical, colorimetric, uHTS. Nicotinate-nucleotide adenylyltransferase NadD (Staphylococcus aureus N315). purified NadD enzyme, colorimetric absorbance read-out. inhibition, % at 20 µM. 360,000 compounds, 0.78% hits. AID 602399, 2012; in the data active = inhibition above about 26%
Rpn11 inh = Rpn11 (PSMD14) deubiquitinase inhibitors, primary screen, biochemical, fluorescence polarization, uHTS. inhibition, % at 20 µM. human 26S proteasome, Ub4-pepOG fluorescence polarization; 20S core pre-blocked with epoxomicin. 360,000 compounds, 0.59% hits;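 active = inhibition at 20 µM, scaled to each plate's controls, above about 33%, limit read from the data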
ABHD5-PLIN5 inh = ABHD5-PLIN5 interaction inhibitors, primary screen, cell lysate, split luciferase complementation, luminescence; Perilipin-5 (Homo sapiens) + 1-acylglycerol-3-phosphate O-acyltransferase ABHD5 (Homo …; Split G. princeps luciferase complementation, 4 h; inhibition, % at 4 µM; 360,000 compounds, 0.78% hits; AID 602281, 2012;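 active = inhibition above the mean inhibition across every tested compound plus 3 SD, cut at about 22% in these data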;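 note: 0% = DMSO only wells and the 100% control is not disclosed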
Rin1 Abl inh = inhibitors of Rin1-Abl protein binding, primary screen, biochemical, TR-FRET | 360,000 compounds, 0.4% hits | inhibition, % at 7.35 µM | Tyrosine-protein kinase ABL1 (Homo sapiens) + Ras and Rab interactor 1 (Homo sapiens), …; in the data active = inhibition above about 5%, passing the limit was not always enough
XiGFP reactiv = activators of inactive X chromosome reactivation, primary screen, imaging, XiGFP fibroblasts, GFP high-content imaging, set 2; XiGFP mouse fibroblasts, % GFP-positive cells imaging, 3 d; cells co-treated with 5-aza-dC sensitizer; scaled so ellipticine positive control = 100%; activation, % at 7.58 µM; 360,000 compounds, 0.055% hits; AID 743238, 2013;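 active = mean normalized replicate activation at least 10% and every replicate at or above 10%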;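 note: 0% = median of on-plate neutral control wells and 100% = ellipticine 6 µM median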
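Material: XiGFP fibroblasts, SV40-immortalized; Buffer or medium: DMEM containing 5-aza-dC; Compound dosing: single point; Times: 3 days compound exposure.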
ABHD5-PLIN5 conf = ABHD5-PLIN5 interaction inhibitors, confirmation, biochemical, luminescence; shares compounds with ABHD5-PLIN5 inh; inhibition, % at 4 µM; 2,200 compounds, 67% hits; in the data active = inhibition above about 23%;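 note: 0% = DMSO vehicle wells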
HNF4 split-luc = HNF4 dimerization inhibitors, counter-screen for ABHD5-PLIN5 interaction inhibitor project, biochemical, split-luciferase complementation, luminescence. inhibition, % at 4 µM. AID 651674, 2012. 2,200 compounds, 77% hits. shares compounds with ABHD5-PLIN5 inh;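 active = mean inhibition across replicate wells exceeding the computed hit threshold, cut at about 13% in these data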;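 note: light from luciferase halves that rejoin when HNF4 fusion proteins dimerize; 0% = DMSO only wells and the 100% control is not given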
Target sequence (P41235 whole entry, looked up, the tested form may be a part): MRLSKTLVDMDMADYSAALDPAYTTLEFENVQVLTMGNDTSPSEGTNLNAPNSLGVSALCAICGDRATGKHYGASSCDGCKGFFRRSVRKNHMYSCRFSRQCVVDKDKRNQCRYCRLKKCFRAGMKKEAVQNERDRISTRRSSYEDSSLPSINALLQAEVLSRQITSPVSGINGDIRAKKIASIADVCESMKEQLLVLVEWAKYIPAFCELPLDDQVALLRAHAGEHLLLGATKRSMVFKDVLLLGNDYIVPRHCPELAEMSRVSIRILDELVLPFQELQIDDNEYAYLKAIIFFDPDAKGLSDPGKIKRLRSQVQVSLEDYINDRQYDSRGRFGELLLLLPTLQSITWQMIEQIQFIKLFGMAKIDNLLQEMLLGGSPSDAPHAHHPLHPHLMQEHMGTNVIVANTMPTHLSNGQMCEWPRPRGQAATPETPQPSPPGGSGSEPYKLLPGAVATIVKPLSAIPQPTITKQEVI
Active calls of the source: *; . = no result shown. Most compounds without a hit are left out; they make up all but 1.9% or so of the library.

SMILES	NadD block	Rpn11 inh	ABHD5-PLIN5 inh	Rin1 Abl inh	XiGFP reactiv	ABHD5-PLIN5 conf	HNF4 split-luc
COc1ccc(C(=O)CN2CCOCC2)cc1F	-4	-5	31*	-3	.	-3	9
CN(C)c1ccc(/C=C/[N+](=O)[O-])cc1	3	17	71*	-6	1	85*	82*
O=C(Cc1ccncc1)N1CCCCN2[C@H](CO)[C@H](c3ccc(C#Cc4ccccc4F)cc3)[C@H]2C1	.	.	.	.	0	.	.
COC(=O)[C@H]1[C@H](CO)[C@H]2Cn3c(ccc(-c4ccccc4)c3=O)[C@@H]1N2C(=O)c1ccccc1F	.	.	.	.	0	.	.
O=C(Cc1ccccn1)N1CCCCN2[C@H](CO)[C@H](c3ccc(C#Cc4ccccc4)cc3)[C@H]2C1	.	.	.	.	0	.	.
COc1ccc(OC)c(N2C(=O)CC(=O)NC2=O)c1	1	3	30*	-2	0	5	21*
Cc1ccc(N2C(=O)NC(=O)/C(=C\C=C\c3ccco3)C2=O)cc1C	2	32	15	-2	0	.	.
Cc1ccc(OCCn2cccc2/C=C2/C(=O)NC(=O)N(Cc3ccco3)C2=O)cc1	9	8	2	-4	0	.	.
C=CCNC(=O)c1c(N)n(CCN2CCOCC2)c2nc3ccccc3nc12	3	-2	2	-1	.	.	.
CC1CCN(C(CC(=O)c2ccccc2)C(=O)c2ccccc2)CC1 (stereo not given)	0	8	42*	5	0	64*	103*
CN1C(=O)C(=Cc2cn(CC#N)c3ccccc23)C(=O)N(C)C1=O	3	7	29*	4	0	23*	21*
COC(=O)C1=C(C(=O)OC)SC2(S1)C(C(=O)OC)=C(C(=O)OC)Sc1c2ssc1=O	1	63*	91*	-1	0	102*	112*
CN1C(=O)/C(=C/C=C/c2ccco2)C(=O)NC1=S	4	149*	26*	5.4*	0	74*	49*
Cc1cc([N+](=O)[O-])c(Cl)cc1NC(=O)C(C)C	4	-6	-6	0	0	.	.
O=C1NC(=O)C(=Cc2ccc(-c3ccc(S(=O)(=O)N4CCOCC4)cc3)o2)C(=O)N1	10	1	33*	0	0	91*	93*
O=C(Cc1cccnc1)N1CCCCN2[C@H](CO)[C@@H](c3ccc(C#CC4CCCC4)cc3)[C@@H]2C1	.	.	.	.	0	.	.
O=C1NC(=O)C(=Cc2ccc(Sc3ccccc3)o2)C(=O)N1	16	4	23*	-3	0	96*	103*
COC(=O)[C@H]1[C@H](CO)[C@H]2Cn3c(ccc(-c4ccccc4F)c3=O)[C@@H]1N2	.	.	.	.	1	.	.
O=C1NC(=O)N(c2ccc3c(c2)OCO3)C(=O)/C1=C/c1cccs1	4	0	29*	2	1	82*	87*
CC=Cc1ccc2n(c1=O)C[C@H]1[C@H](CO)[C@@H](C(=O)O)[C@@H]2N1S(=O)(=O)c1ccccc1F (mixture of isomers)	.	.	.	.	0	.	.
CC1CCC(C(C)C)C(OC(=O)Cn2c(COc3ccccc3)[n+](C)c3ccccc32)C1 (stereo not given)	1	5	29*	0	0	12	8
O=C1NC(=O)C(=Cc2c(Cl)cccc2Cl)C(=O)N1	7	4	14	2	1	.	.
CCOC(=O)Cn1cc(C=C2C(=O)N(C)C(=O)N(C)C2=O)c2ccccc21	-1	1	29*	0	0	8	11
C=CCN1C(=O)NC(=O)/C(=C/c2c(CCN(C)C(=O)c3ccccc3)cc3c(c2OC)OCO3)C1=O	4	-10	26*	-3	.	9	18*
Cc1ccc(-c2cc(-c3ccc(C)cc3)[n+](-c3ccc(C(=O)O)cc3)c(-c3ccc(C)cc3)c2)cc1	7	0	6	4	0	.	.
SMILES	NadD block	Rpn11 inh	ABHD5-PLIN5 inh	Rin1 Abl inh	XiGFP reactiv	ABHD5-PLIN5 conf	HNF4 split-luc
C/C=C/c1ccc(C2[C@@H]3CN(C(=O)c4cnccn4)C[C@H]2N3)cc1 (stereo not given in full)	.	.	.	.	0	.	.
[Cl][Pt+2][Cl].[NH-]C1CCCCC1[NH-] (stereo not given)	1	-2	36*	-6	0	60*	55*
CCOc1ccc(-n2c(O)c(N=Nc3ccc([N+](=O)[O-])cc3)c(=O)[nH]c2=O)cc1	4	6	-3	-5	1	.	.
COc1ccc2c(c1O)-c1c(OC)c(OC)cc3c1[C@H](C2)N(C)CC3	0	-2	0	1	0	.	.
Nc1c(C(=O)NCC2CCCO2)c2nc3ccccc3nc2n1Cc1ccco1 (stereo not given)	5	37	26*	-2	0	53*	45*
Cn1cccc1/C=C1\C(=O)NC(=O)N(Cc2ccco2)C1=O	5	-7	4	2	0	.	.
C/C(=C\c1ccc(N(C)C)cc1)[N+](=O)[O-]	-10	7	65*	-1	.	99*	98*
O=C1CC(=O)N(c2ccccc2)C(=O)N1	3	-5	29*	4	1	5	24*
C[C@H](CO)N1C[C@H](C)[C@@H](CN(C)C(=O)Oc2ccccc2)OCc2ccccc2-c2c(n(C)c3ccccc23)C1=O	.	.	.	.	0	.	.
CCCCCCCCn1sccc1=O	8	0	90*	1	.	89*	107*
CCOc1ccc(-n2c(O)c(/C=C3\C=Nc4ccccc43)c(=O)[nH]c2=O)cc1	-2	36	29*	-1	0	14	38*
Cc1cc(C=C2C(=O)NC(=S)NC2=O)c(C)n1C1CCCC1	12	9	17	0	0	.	.
C=C1C(=O)OC2CC(C)C3C=CC(=O)C3(C)C(O)C12 (stereo not given)	3	-3	79*	3	.	93*	90*
O=C(Nc1ccc(Cl)cc1)N1CC1	1	3	5	-1	0	.	.
CN1C(=O)C(=Cc2cn(CC(=O)N3CCCC3)c3ccccc23)C(=O)N(C)C1=O	1	4	45*	0	0	14	34*
